Measurements from ChEMBL document CHEMBL1137338, “Effects of substitution on 9-(3-bromo-4-fluorophenyl)-5,9-dihydro-3H,4H-2,6-dioxa-4- azacyclopenta[b]naphthalene-1,8-dione, a dihydropyridine ATP-sensitive potassium channel opener” (J Med Chem, 2006).

Legend:
[1] = target: T1, Sulfonylurea receptor 2, Kir6.2 (Homo sapiens, UniProt O60706+Q14654); experiment: Activity against pig bladder KATP channel opening assessed as ability to relax spontaneous bladder contraction; type: functional, Sus scrofa; details: target entry is the homologue from another species
T1 sequence (Q14654 whole entry): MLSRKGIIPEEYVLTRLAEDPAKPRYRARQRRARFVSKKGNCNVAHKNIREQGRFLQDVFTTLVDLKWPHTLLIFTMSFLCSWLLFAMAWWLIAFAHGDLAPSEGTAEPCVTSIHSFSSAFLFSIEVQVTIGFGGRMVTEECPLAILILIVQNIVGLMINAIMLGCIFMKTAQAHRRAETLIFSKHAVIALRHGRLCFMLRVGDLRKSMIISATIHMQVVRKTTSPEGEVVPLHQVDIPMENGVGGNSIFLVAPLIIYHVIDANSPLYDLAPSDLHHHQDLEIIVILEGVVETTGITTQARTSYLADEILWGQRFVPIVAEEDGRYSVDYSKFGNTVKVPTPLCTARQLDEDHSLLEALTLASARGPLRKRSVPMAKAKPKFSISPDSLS
T1 sequence (O60706 whole entry): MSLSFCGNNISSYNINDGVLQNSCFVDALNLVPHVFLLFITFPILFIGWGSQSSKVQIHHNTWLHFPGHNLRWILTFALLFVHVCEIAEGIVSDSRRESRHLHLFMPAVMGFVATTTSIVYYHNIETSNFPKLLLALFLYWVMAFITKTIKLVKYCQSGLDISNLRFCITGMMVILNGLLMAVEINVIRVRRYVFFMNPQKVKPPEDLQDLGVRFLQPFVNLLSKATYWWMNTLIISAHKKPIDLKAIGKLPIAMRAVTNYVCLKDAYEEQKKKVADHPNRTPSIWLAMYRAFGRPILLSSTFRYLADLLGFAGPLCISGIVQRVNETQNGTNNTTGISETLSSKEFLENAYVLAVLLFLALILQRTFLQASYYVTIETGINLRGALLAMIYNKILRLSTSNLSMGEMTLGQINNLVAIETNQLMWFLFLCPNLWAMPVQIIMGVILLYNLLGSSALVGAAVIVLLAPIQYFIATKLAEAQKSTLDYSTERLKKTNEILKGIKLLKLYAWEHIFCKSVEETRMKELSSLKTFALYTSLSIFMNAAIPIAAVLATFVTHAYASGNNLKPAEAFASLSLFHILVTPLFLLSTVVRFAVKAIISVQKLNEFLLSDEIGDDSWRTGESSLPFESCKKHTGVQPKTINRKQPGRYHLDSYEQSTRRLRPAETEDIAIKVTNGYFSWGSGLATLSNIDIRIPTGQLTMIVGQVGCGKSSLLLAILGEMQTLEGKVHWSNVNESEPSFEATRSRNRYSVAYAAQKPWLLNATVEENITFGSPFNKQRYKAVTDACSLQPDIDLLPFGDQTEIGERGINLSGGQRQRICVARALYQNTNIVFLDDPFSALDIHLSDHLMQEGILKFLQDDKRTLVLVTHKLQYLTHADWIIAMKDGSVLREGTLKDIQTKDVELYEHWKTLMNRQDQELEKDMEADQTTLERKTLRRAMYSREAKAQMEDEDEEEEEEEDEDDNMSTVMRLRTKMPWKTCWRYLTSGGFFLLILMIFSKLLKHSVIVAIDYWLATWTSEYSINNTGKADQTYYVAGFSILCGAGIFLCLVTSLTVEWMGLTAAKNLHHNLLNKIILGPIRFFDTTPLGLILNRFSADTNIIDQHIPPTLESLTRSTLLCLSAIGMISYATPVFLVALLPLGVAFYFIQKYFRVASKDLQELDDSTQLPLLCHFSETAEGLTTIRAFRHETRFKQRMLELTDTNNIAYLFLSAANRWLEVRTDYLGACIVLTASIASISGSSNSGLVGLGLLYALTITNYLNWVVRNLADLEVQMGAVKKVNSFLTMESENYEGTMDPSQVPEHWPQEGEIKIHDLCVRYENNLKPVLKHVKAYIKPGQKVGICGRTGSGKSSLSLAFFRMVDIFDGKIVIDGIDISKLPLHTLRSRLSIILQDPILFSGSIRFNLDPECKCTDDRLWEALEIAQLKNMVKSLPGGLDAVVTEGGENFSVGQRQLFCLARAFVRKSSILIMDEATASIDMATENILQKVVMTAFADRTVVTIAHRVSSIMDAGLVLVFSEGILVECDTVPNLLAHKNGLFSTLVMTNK
How it was run: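 Spontaneously contracting detrusor strips were taken from near the trigonal region of Landrace pig bladder. Increasing concentrations of test agent were applied, and the reduction in area under the curve (AUC) of the spontaneous contractions was measured.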

[2] = target: T1, Sulfonylurea receptor 2, Kir6.2; experiment: (§1) Activity against pig bladder KATP channel opening assessed as ability to relax field-stimulated pig detrusor; type: functional, Sus scrofa; details: target entry is the homologue from another species
[3] = target: T1, Sulfonylurea receptor 2, Kir6.2; experiment: (§2) Ability to open human urinary bladder Kir6.2 channel containing SUR2B in Ltk cells by FLIPR assay; type: functional, cell-based
How it was run: (§3)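 Ltk- cells stably transfected with the Kir6.2/SUR2B exon 17- splice variant. Membrane potential was followed with DiBAC dye in a 96-well cell-based kinetic fluorescence (FLIPR) assay. The highest concentration tested was 10 µM. Each compound's maximal fluorescence response was expressed as % of the response to the reference opener.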

[4] = target: T2, Sulfonylurea receptor 2, Kir6.2 (Homo sapiens) (UniProt Q14654+O60706); experiment: Ability to open human urinary bladder Kir6.2 containing SUR2B in Ltk cells by FLIPR assay relative to P1075; type: functional, cell-based; how it was run: as §3
[5] = target: T2, Sulfonylurea receptor 2, Kir6.2 (Homo sapiens); experiment: Activity against pig bladder KATP channel opening assessed as ability to relax field-stimulated pig detrusor relative to P1075; type: functional; details: Sus scrofa; target entry is the homologue from another species
[6] = target: T2, Sulfonylurea receptor 2, Kir6.2 (Homo sapiens); experiment: as §2; type: functional, cell-based; details: filed as partial agonist; how it was run: as §3
[7] = target: T2, Sulfonylurea receptor 2, Kir6.2 (Homo sapiens); experiment: Activity against pig bladder KATP channel opening assessed as ability to relax spontaneous bladder contraction relative to P1075; type: functional; details: Sus scrofa; target entry is the homologue from another species
[8] = tested on: Rattus norvegicus; experiment: Activity against spontaneous myogenic bladder contraction in partial outlet obstructed rat measured as reduction in AUC at 0.03 umol/kg, iv; type: functional; parameters: scale not given: the % may be the effect or the level left
[9] = tested on: Rattus norvegicus; experiment: Activity against volume-induced reflex neurogenic bladder contraction in urethral ligated rat measured as reduction in AUC at 0.3 umol/kg, iv; type: functional, Urinary bladder; parameters: scale not given: the % may be the effect or the level left
[10] = tested on: Rattus norvegicus; experiment: Activity against volume-induced reflex neurogenic bladder contraction in urethral ligated rat measured as reduction in MAP at 1 umol/kg, iv; type: functional, Urinary bladder; parameters: scale not given: the % may be the effect or the level left
[11] = tested on: Rattus norvegicus; experiment: Activity against volume-induced reflex neurogenic bladder contraction in urethral ligated rat measured as reduction in AUC at 3 umol/kg, iv; type: functional, Urinary bladder; parameters: scale not given: the % may be the effect or the level left
[12] = tested on: Rattus norvegicus; experiment: Activity against spontaneous myogenic bladder contraction in partial outlet obstructed rat measured as reduction in MAP at 1 umol/kg, iv; type: functional; parameters: scale not given: the % may be the effect or the level left
[13] = tested on: Rattus norvegicus; experiment: Activity against volume-induced reflex neurogenic bladder contraction in urethral ligated rat measured as reduction in MAP at 3 umol/kg, iv; type: functional, Urinary bladder; parameters: scale not given: the % may be the effect or the level left
[14] = tested on: Rattus norvegicus; experiment: Activity against volume-induced reflex neurogenic bladder contraction in urethral ligated rat measured as reduction in AUC at 1 umol/kg, iv; type: functional, Urinary bladder; parameters: scale not given: the % may be the effect or the level left
[15] = tested on: Rattus norvegicus; experiment: Activity against volume-induced reflex neurogenic bladder contraction in urethral ligated rat measured as reduction in MAP at 0.3 umol/kg, iv; type: functional, Urinary bladder; parameters: scale not given: the % may be the effect or the level left
[16] = tested on: Rattus norvegicus; experiment: Activity against spontaneous myogenic bladder contraction in partial outlet obstructed rat measured as reduction in MAP at 0.03 umol/kg, iv; type: functional; parameters: scale not given: the % may be the effect or the level left
[17] = tested on: Rattus norvegicus; experiment: Activity against spontaneous myogenic bladder contraction in partial outlet obstructed rat measured as reduction in MAP at 0.1 umol/kg, iv; type: functional; parameters: scale not given: the % may be the effect or the level left
[18] = tested on: Rattus norvegicus; experiment: Activity against spontaneous myogenic bladder contraction in partial outlet obstructed rat measured as reduction in AUC at 1 umol/kg, iv; type: functional; parameters: scale not given: the % may be the effect or the level left
[19] = tested on: Rattus norvegicus; experiment: Activity against spontaneous myogenic bladder contraction in partial outlet obstructed rat measured as reduction in AUC at 0.3 umol/kg, iv; type: functional; parameters: scale not given: the % may be the effect or the level left
[20] = tested on: Rattus norvegicus; experiment: Activity against spontaneous myogenic bladder contraction in partial outlet obstructed rat measured as reduction in AUC at 0.1 umol/kg, iv; type: functional; parameters: scale not given: the % may be the effect or the level left
[21] = tested on: Rattus norvegicus; experiment: Activity against spontaneous myogenic bladder contraction in partial outlet obstructed rat measured as reduction in MAP at 0.3 umol/kg, iv; type: functional; parameters: scale not given: the % may be the effect or the level left
[22] = target: T2, Sulfonylurea receptor 2, Kir6.2 (Homo sapiens); experiment: as §1; type: functional; details: Sus scrofa; filed as agonist; target entry is the homologue from another species

| EC50 [1] [nM] | EC50 [2] [nM] | EC50 [3] [nM] | Efficacy [4] [%] | Efficacy [5] [%] | Activity [6] | Efficacy [7] [%] | Structure (SMILES) | further results |
| --- | --- | --- | --- | --- | --- | --- | --- | --- |
| 19.1 | 282 | 170 |  |  |  |  | CC[C@H]1OC(O)=C2C1=NC1=C(C(=O)COC1)[C@H]2c1ccc(F)c(Br)c1 (stereo in doubt; 21b) |  |
| 245 | 13500 | 245 |  |  |  |  | CC[C@H]1OCC(O)=C2C1=NC1=C(C(=O)COC1)[C@H]2c1ccc(Br)c(Cl)c1 (stereo in doubt; 76b) [listing 1 of 2 here] |  |
| 55 | 2290 | 170 |  |  |  |  | CC[C@H]1OCC(O)=C2C1=NC1=C(C(=O)COC1)[C@H]2c1ccc(Cl)c(Cl)c1 (stereo in doubt; 74b) [listing 1 of 2 here] |  |
|  |  |  | 45 | 34 | Partial agonist | 99 | CCC[C@H]1OC(O)=C2C1=NC1=C(C(=O)COC1)[C@H]2c1ccc(F)c(Br)c1 (stereo in doubt; 23b) [listing 1 of 2 here] |  |
| 129 | 2040 | 170 |  |  |  |  | CC[C@H]1OCC(O)=C2C1=NC1=C(C(=O)COC1)[C@H]2c1ccc(F)c(Br)c1 (stereo in doubt; 71a) [listing 1 of 2 here] |  |
| 28.8 | 513 | 27.5 |  |  |  |  | CCC[C@H]1OC(O)=C2C1=NC1=C(C(=O)COC1)[C@H]2c1ccc(F)c(Br)c1 (stereo in doubt; 23b) [listing 2 of 2 here] | Activity [8]: 4.2%; Activity [9]: 16%; Activity [10]: 43.8%; Activity [11]: 37.4%; Activity [12]: 40.7%; Activity [13]: 49.7%; Activity [14]: 31.9%; Activity [15]: 22.6%; Activity [16]: 5.1%; Activity [17]: 9.6%; Activity [18]: 93.1%; Activity [19]: 46.7%; Activity [20]: 19.1%; Activity [21]: 23.6% |
|  |  |  | 15 | 100 | Partial agonist |  | CC[C@H]1OC(O)=C2C1=NC1=C(C(=O)CSC1)[C@H]2c1ccc(F)c(Br)c1 (relative stereo) | Activity [22]: Agonist |
|  |  |  | 40 | 54 | Partial agonist | 98 | CC[C@H]1OCC(O)=C2C1=NC1=C(C(=O)COC1)[C@H]2c1ccc(F)c(Br)c1 (stereo in doubt; 71a) [listing 2 of 2 here] |  |
|  |  |  | 40 | 88 | Partial agonist |  | CC[C@H]1OC(O)=C2C1=NC1=C(C(=O)COC1)[C@H]2c1ccc(F)c(Br)c1 (racemic) | Activity [22]: Agonist |
| 0.676 | 214 | 37.2 |  |  |  |  | O=C1COCC2=C1C(c1ccc(F)c(Br)c1)C1=C(O)OCC1=N2 (stereo in doubt; 6b) |  |
| 331 | 1660 | 851 |  |  |  |  | CCCC[C@H]1OC(O)=C2C1=NC1=C(C(=O)COC1)[C@H]2c1ccc(F)c(Br)c1 (stereo in doubt; 29b) |  |
| 102 | 676 | 2340 | 71 | 94 |  | 100 | CCc1cc(C#N)ccc1Nc1c(N[C@H](C)C(C)(C)C)c(=O)c1=O |  |
|  |  |  | 37 | 38 | Partial agonist | 97 | CC[C@H]1OCC(O)=C2C1=NC1=C(C(=O)COC1)[C@H]2c1ccc(Br)c(Cl)c1 (stereo in doubt; 76b) [listing 2 of 2 here] |  |
|  |  |  | 57 | 41 | Partial agonist | 92 | CC[C@H]1OCC(O)=C2C1=NC1=C(C(=O)COC1)[C@H]2c1ccc(Cl)c(Cl)c1 (stereo in doubt; 74b) [listing 2 of 2 here] |  |
|  |  |  | 36 | 90 | Partial agonist |  | CCC[C@H]1OC(O)=C2C1=NC1=C(C(=O)COC1)[C@H]2c1ccc(F)c(Br)c1 (racemic) | Activity [22]: Agonist |
| 21.9 | 85.1 | 52.5 |  |  |  |  | CCC(C)(C)NC(=NC#N)Nc1cccnc1 |  |
